Shown is part of a subset that was picked to be rich in hits.
RORA inh – blocks the human nuclear receptor RORA. actives 0.43% (n = 65,000). inhibition, % at 10 µM. AID 561. CHO-K1 Gal4-RORA LBD luciferase reporter, luminescence. P35398;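 active = inhibition above the mean of all tested compounds plus 3 SD, cut at about 52% in these data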;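 note: 0% = RORA-transfected cells with DMSO and 100% = mock-transfected cells lacking RORA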
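Test system: CHO-K1 cells with Gal4-hRORA LBD fusion and pG5-luc reporter / Compound: single concentration per compound, 10 µM final / Schedule: 20 h compound treatment, 37 °C / Signal: luminescence from basal luciferase reporter expression / Read-out: % inhibition / Control set: mock-transfected cells as 100%, +RORA DMSO cells as 0% / Replicates: tested once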
* hit, by the source's call.

SMILES	RORA inh
C[C@H]1CCC/C=C/C2C[C@H](O)CC2[C@H](O)/C=C/C(=O)O1 (some centres undefined)	83.7*
O=C(c1cc2c(s1)-c1ccccc1OC2)N1CCC2(CC1)OCCO2	-54.1
CC1=NOC2(C)Nc3ncnn3C(c3ccccc3)C12 (centres undefined)	14.5
CCn1nc(-c2ccccc2)nc2c(=O)n(C)c(=O)nc1-2	93.1*
CC1(C)CN=C(Nc2nc3ccccc3s2)S1	-54.2
COc1ccc2c(c1)c(C(=O)CN1CCN(C)CC1)c(C)n2Cc1ccccc1	-29.0
COc1ccc(CC[n+]2cc(/N=C(\C)[O-])on2)cc1OC	4.6
CCCNC(=O)N1C2CCC1CC(O)(c1cccnc1)C2 (centres undefined)	-13.1
Cc1ccc(S(=O)(=O)N(C)CCCC(=O)N2CCN(c3ccccn3)CC2)cc1	13.3
CC(C)c1cccc(C(C)C)c1OCCn1ccnc1	19.7
O=C(C1CC(c2ccc(Cl)c(Cl)c2)=NO1)N1CCC2(CC1)OCCO2 (centres undefined)	-73.2
CN(C(=O)c1ccco1)C1(c2ccccc2Cl)CCCCC1=O (centres undefined)	6.9
O=C(C1CCCO1)N1CCC2(CC1)OCCO2 (centres undefined)	16.0
Cc1cccc(NC2=NCCCS2)c1C	19.2
COc1cccc(OC)c1C1=NCC(=O)Nc2c1oc1ccc(Br)cc21	62.4*

High-throughput results (PubChem BioAssay)
